Experimental data reported in ChEMBL document CHEMBL1821586, “Identification and biological activities of new taccalonolide microtubule stabilizers” (J Med Chem, 2011).
Active and inactive are the calls of the source. The rule behind the calls is not given here.

Experiments:
HeLa [1] = assay: Induction of interphase microtubule bundling in human HeLa cells at 3.5 uM after 18 hrs by indirect immunofluorescence analysis; assay type: cell-based
HeLa [2] = assay: Cell cycle arrest in human HeLa cells assessed as accumulation of cells at G2/M phase at 3.5 uM after 18 hrs by flow cytometric analysis; assay type: functional, cell-based
Outline: (§1)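 DNA stained with propidium iodide (Krishan's reagent); DNA content measured by flow cytometry and plotted as PI intensity vs events.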

HeLa [3] = assay: Antiproliferative activity against human HeLa cells after 48 hrs by SRB assay; assay type: functional, cell-based
Outline: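 HeLa cells grown in BME with 10% FBS and 50 µg/ml gentamicin, drug-treated 48 h, proliferation read by SRB assay.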

[4] = Antitumor activity against mouse 16/C cells allografted in mouse B6C3F1 assessed as decrease in tumor mass at 56 mg/kg, iv administered on days 1,4,6 and day 8 or 9 relative to control; assay type: functional
Outline: (§2)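 Female B6C3F1 mice (mean 19.3 ± 1.0 g) carried bilateral s.c. Mammary 16/C tumor fragments implanted day 0, 5 mice/group. […] All were given IV in 0.2 ml. Tumor mass = L×W²/2, measured 2–3 times weekly. %T/C = treated/control median mass, zeros included, taken when control tumors reach ~700–1200 mg.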

[5] = Antitumor activity against mouse 16/C cells allografted in mouse B6C3F1 assessed as decrease in tumor mass at 40 mg/kg, iv administered on days 1,4,6 and day 8 or 9 relative to control; assay type: functional; outline: as §2
[6] = Antitumor activity against mouse 16/C cells allografted in mouse B6C3F1 assessed as delay in tumor growth at 56 mg/kg, iv administered on days 1,4,6 and day 8 or 9 relative to control; assay type: functional
Outline: (§3)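 Mammary 16/C fragments implanted s.c. bilaterally in female B6C3F1 mice on day 0, 5 mice/group, IV dosing in 0.2 ml. Tumors measured 2–3 times weekly. T-C = median days for treated vs control tumors to reach 1000 mg. Gross log cell kill = (T-C)/3.32×Td, with Td the doubling time from a log-linear fit of control tumor growth.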

[7] = Antitumor activity against mouse 16/C cells allografted in mouse B6C3F1 assessed as delay in tumor growth at 40 mg/kg, iv administered on days 1,4,6 and day 8 or 9 relative to control; assay type: functional; outline: as §3
[8] = Antitumor activity against mouse 16/C cells allografted in mouse B6C3F1 assessed as gross log cell killing at 56 mg/kg, iv administered on days 1,4,6 and day 8 or 9 relative to control; assay type: functional
Outline: (§4)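 Mammary 16/C tumor fragments implanted bilaterally s.c. in female B6C3F1 mice on day 0, 5 mice/group. Taccalonolides in 50% DMSO:50% Cremophor stock, diluted with sterile water, given i.v. in 0.2 ml on days 1, 4, 6, plus one dose 2–3 days later (A, N) or further doses days 8, 9, 11 (E). Tumor mass = length × width²/2, measured 2–3 times weekly. Gross log cell kill = (T-C)/3.32 × Td, with T-C the days to 1000 mg.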

[9] = Antitumor activity against mouse 16/C cells allografted in mouse B6C3F1 assessed as gross log cell killing at 40 mg/kg, iv administered on days 1,4,6 and day 8 or 9 relative to control; assay type: functional; outline: as §4
Mus musculus [10] = assay: Toxicity in B6C3F1 mouse allografted with mouse 16/C cells assessed as mean body weight loss at 56 mg/kg, iv administered on days 1,4,6 and day 8 or 9 (reference value: -2.2%); assay type: organism-based; parameters: dose 56 mg/kg, route intravenous; settings: in vivo
Mus musculus [11] = assay: Toxicity in B6C3F1 mouse allografted with mouse 16/C cells assessed as mean body weight loss at 40 mg/kg, iv administered on days 1,4,6 and day 8 or 9 (reference value: -2.2%); assay type: organism-based; parameters: dose 40 mg/kg, route intravenous; settings: in vivo
HeLa [12] = assay: Inhibition of beta tubulin in human HeLa cells assessed asultiple abnormal mitotic spindle formation at 3.5 uM after 18 hrs by immunofluorescence analysis; assay type: cell-based
[13] = Toxicity in B6C3F1 mouse allografted with mouse 16/C cells assessed as lethality at 56 mg/kg, iv; assay type: organism-based; parameters: dose 56 mg/kg, route intravenous; settings: in vivo, read-out: Activity
HeLa [14] = assay: Induction of interphase microtubule bundling in human HeLa cells at 1.3 uM after 18 hrs by indirect immunofluorescence; assay type: cell-based
HeLa [15] = assay: Cell cycle arrest in human HeLa cells assessed as accumulation of cells at G2/M phase at 1.3 uM after 18 hrs by flow cytometric analysis; assay type: functional, cell-based; outline: as §1
[16] = Antitumor activity against mouse 16/C cells allografted in mouse B6C3F1 assessed as decrease in tumor mass at 36 mg/kg, iv administered on days 1,4,6 and day 8 or 9 relative to control; assay type: functional; outline: as §2
[17] = Antitumor activity against mouse 16/C cells allografted in mouse B6C3F1 assessed as decrease in tumor mass at 20 mg/kg, iv administered on days 1,4,6 and day 8 or 9 relative to control; assay type: functional; outline: as §2
[18] = Antitumor activity against mouse 16/C cells allografted in mouse B6C3F1 assessed as delay in tumor growth at 36 mg/kg, iv administered on days 1,4,6 and day 8 or 9 relative to control; assay type: functional; outline: as §3
[19] = Antitumor activity against mouse 16/C cells allografted in mouse B6C3F1 assessed as delay in tumor growth at 20 mg/kg, iv administered on days 1,4,6 and day 8 or 9 relative to control; assay type: functional; outline: as §3
[20] = Antitumor activity against mouse 16/C cells allografted in mouse B6C3F1 assessed as gross log cell killing at 36 mg/kg, iv administered on days 1,4,6 and day 8 or 9 relative to control; assay type: functional; outline: as §4
[21] = Antitumor activity against mouse 16/C cells allografted in mouse B6C3F1 assessed as gross log cell killing at 20 mg/kg, iv administered on days 1,4,6 and day 8 or 9 relative to control; assay type: functional; outline: as §4
Mus musculus [22] = assay: Toxicity in B6C3F1 mouse allografted with mouse 16/C cells assessed as mean body weight loss at 36 mg/kg, iv administered on days 1,4,6 and day 8 or 9 (reference value: -2.2%); assay type: organism-based; parameters: dose 36 mg/kg, route intravenous; settings: in vivo
Mus musculus [23] = assay: Toxicity in B6C3F1 mouse allografted with mouse 16/C cells assessed as mean body weight loss at 20 mg/kg, iv administered on days 1,4,6 and day 8 or 9 (reference value: -2.2%); assay type: organism-based; parameters: dose 20 mg/kg, route intravenous; settings: in vivo
[24] = Toxicity in B6C3F1 mouse allografted with mouse 16/C cells assessed as lethality at 20 mg/kg, iv administered on days 1,4,6 and day 8 or 9 measured after 12 days relative to control; assay type: organism-based; parameters: dose 20 mg/kg, route intravenous; settings: in vivo, read-out: Activity
Outline: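 Female B6C3F1 mice, 5 per group, bore bilateral s.c. Mammary 16/C fragments. Taccalonolides in DMSO:Cremophor diluted with water were given i.v. on days 1, 4, 6 plus a later dose (A, N) or days 8, 9, 11 (E). Mice were weighed and observed daily, and lethality was recorded per group.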

HeLa [25] = assay: Inhibition of beta tubulin in human HeLa cells assessed asultiple abnormal mitotic spindle formation at 1.3 uM after 18 hrs by immunofluorescence analysis; assay type: cell-based

CC(=O)O[C@@H]1[C@H]2[C@H]3[C@H]([C@H](OC(C)=O)[C@H](OC(C)=O)[C@]2(C)[C@@H]2[C@@H]1[C@]1(C)C(=C[C@H]2C)OC(=O)[C@@]1(C)O)[C@]1(C)[C@H](C[C@@H]2O[C@@H]2[C@@H]1OC(C)=O)C(=O)[C@@H]3O [TACCALONOLIDE A]
Activity (HeLa [1]): Active | Activity (HeLa [2]): Active | IC50 (HeLa [3]): 594 nM | T/C [4]: 0% | T/C [5]: 24% | Time [6]: 16 days | Time [7]: 4 days | LCK [8]: 4 | LCK [9]: 1 | Activity (Mus musculus [10]): -16.7% | Activity (Mus musculus [11]): -6.3% | inhibition (HeLa [12]): Active | mortality [13]: 20%

CC(=O)O[C@H]1C[C@H]2[C@H]([C@@H]3[C@@H](O)[C@@H]4[C@H]([C@H](C)C=C5OC(=O)[C@@](C)(O)[C@@]54C)[C@]31C)[C@@H](O)C(=O)[C@H]1C[C@@H]3O[C@@H]3[C@H](OC(C)=O)[C@@]12C [TACCALONOLIDE N]
Activity (HeLa [14]): Active | Activity (HeLa [15]): Active | IC50 (HeLa [3]): 247 nM | T/C [16]: 0% | T/C [17]: 43% | Time [18]: 5 days | Time [19]: 1 days | LCK [20]: 1.25 | LCK [21]: 0.25 | Activity (Mus musculus [22]): -8.2% | Activity (Mus musculus [23]): -2.1% | mortality at 288 h [24]: 0% | inhibition (HeLa [25]): Active
